Experimental data from ChEMBL document CHEMBL1926652, “Effect of 2',6'-dimethyl-L-tyrosine (Dmt) on pharmacological activity of cyclic endomorphin-2 and morphiceptin analogs” (Bioorg Med Chem, 2011).
The source made the active and inactive calls. Where a SMILES comes first, the peptide text is derived from it. Bridges are numbered along the chain shown (N, C = ends). [ ]: non-standard residue; d: D form. Dmt = Cc1cc(O)cc(C)c1C[C@H](N)C(=O)O

How the values were obtained:
Mus musculus [1] = species: Mus musculus; experiment: Antinociceptive activity in Swiss albino mouse assessed as jumping latency at 3 ng by hot plate method in presence of beta funaltrexamine; type: functional, organism-based
Method in brief: (§1)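 Hot plate test at 55 °C in male Swiss albino mice, 10 per group, with jumping latency read and a 240 s cut-off. Antagonists were given i.c.v.: beta-funaltrexamine, naltrindole at 1 µg/animal, nor-binaltorphimine at 5 µg/animal. Agonist peptides were given i.c.v. at 3 ng/animal. Inhibition of jumping expressed as %MPE.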

Rattus norvegicus = species: Rattus norvegicus; experiment: Selectivity ratio of IC50 for delta opioid receptor in Wistar rat brain membrane to IC50 for mu opioid receptor in Wistar rat brain membrane; type: cell membranes
Method in brief: (§2)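 Crude membranes from Wistar rat brain incubated with [3H]DAMGO for mu or [3H][Ile5,6]deltorphin-2 for delta. Non-specific binding defined with naloxone. Reaction ended by rapid filtration on GF/B strips soaked in 0.5% […], then two ice-cold Tris-HCl washes. Bound radioactivity counted by liquid scintillation after overnight extraction. IC50 from three independent experiments in duplicate; ratio is delta IC50/mu IC50.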

Mu-type opioid receptor = Mu-type opioid receptor (Rattus norvegicus, UniProt P33535); experiment: Displacement of [3H]DAMGO from Wistar rat mu opioid receptor by liquid scintillation counting; method in brief: as §2
Mus musculus [2] = species: Mus musculus; experiment: Antinociceptive activity in Swiss albino mouse assessed as jumping latency at 3 ng by hot plate method in presence of naltrindole; type: functional, organism-based; method in brief: as §1
Mus musculus [3] = experiment: Antinociceptive activity in Swiss albino mouse assessed as jumping latency at 10 ng, icv up to 30 mins by hot plate method; type: functional, organism-based
Method in brief: (§3)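 Male Swiss albino mice (20–26 g), 10 per group. Peptides dissolved in DMSO, diluted in saline, given i.c.v. with a Hamilton syringe and 0.5 mm needle, 5 min before testing in dose–response runs. Mouse confined by a plastic cylinder on a 55 °C hot plate. Latencies to paw licking, rearing and jumping recorded, 240 s cut-off. %MPE = (t1−t0)/(t2−t0)×100. ED50 derived from dose–response.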

Mus musculus [4] = experiment: Antinociceptive activity in icv dosed in Swiss albino mouse assessed as rearing latency by hot plate method; type: functional, organism-based; method in brief: as §3
Mus musculus [5] = experiment: Antinociceptive activity in icv dosed in Swiss albino mouse assessed as paw licking latency by hot plate method; type: functional, organism-based; method in brief: as §3
[6] = Half life in Wistar rat brain at 0.5 mM by RP-HPLC analysis; type: ADME, tissue-based
Method in brief: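 Pooled rat brains homogenized in 20 volumes of 50 mM Tris-HCl, pH 7.4. Homogenate at 10 mg protein/ml incubated with an equal volume of 0.5 mM peptide at 37 °C for 0–60 min. Reaction stopped on ice with 1 M HCl, then centrifuged at 20,000g. Three experiments in duplicate.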

Brain = experiment: Drug uptake in Swiss albino mouse brain 0.01 to 1 mg/kg, iv; type: ADME, organism-based; design: dose 0.01-1 mg/kg, route intravenous; conditions: in vivo
Method in brief: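 Blood–brain barrier passage judged in vivo. Peptides at 0.01 and 1 mg/kg were injected intravenously into male Swiss albino mice 30 min before a 55 °C hot plate test. Paw licking, rearing and jumping latencies recorded with a 240 s cut-off and expressed as %MPE.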

Mus musculus [7] = experiment: Antinociceptive activity in icv dosed in Swiss albino mouse assessed as jumping latency by hot plate method; type: functional; method in brief: as §3
[8] = target: Delta-type opioid receptor (Rattus norvegicus, UniProt P33533); experiment: Displacement of [3H][Ile5,6]deltorphin 2 from delta opioid receptor in Wistar rat brain membrane by liquid scintillation counting; type: cell membranes; method in brief: as §2
Mus musculus [9] = species: Mus musculus; experiment: Antinociceptive activity in Swiss albino mouse assessed as jumping latency at 3 ng by hot plate method in presence of norbinaltorphimine; type: functional, organism-based; method in brief: as §1
Mus musculus [10] = experiment: Antinociceptive activity in Swiss albino mouse assessed as jumping latency at 10 ug, icv up to 90 mins by hot plate method; type: functional, organism-based; method in brief: as §3
Mus musculus [11] = experiment: Antinociceptive activity in Swiss albino mouse assessed as jumping latency at 10 ug, icv after 5 to 10 mins by hot plate method; type: functional, organism-based; method in brief: as §3
Mus musculus [12] = experiment: Antinociceptive activity in Swiss albino mouse assessed as jumping latency at 3 ug, icv after 5 to 10 mins by hot plate method; type: functional, organism-based; method in brief: as §3
Mus musculus [13] = experiment: Antinociceptive activity in icv dosed Swiss albino mouse assessed as jumping latency at 3 ug, icv up to 90 mins by hot plate method; type: functional, organism-based; method in brief: as §3

Sequence of Delta-type opioid receptor (P33533 whole entry): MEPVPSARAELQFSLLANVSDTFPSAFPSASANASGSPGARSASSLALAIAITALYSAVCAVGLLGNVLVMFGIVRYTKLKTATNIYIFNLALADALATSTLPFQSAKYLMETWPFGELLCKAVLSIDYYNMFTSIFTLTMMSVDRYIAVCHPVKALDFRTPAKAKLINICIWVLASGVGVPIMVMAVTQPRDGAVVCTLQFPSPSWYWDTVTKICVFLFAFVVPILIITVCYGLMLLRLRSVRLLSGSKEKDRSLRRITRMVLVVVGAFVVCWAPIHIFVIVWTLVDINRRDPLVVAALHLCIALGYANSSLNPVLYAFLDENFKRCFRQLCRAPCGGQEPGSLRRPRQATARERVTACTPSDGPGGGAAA
Sequence of Mu-type opioid receptor (P33535 whole entry): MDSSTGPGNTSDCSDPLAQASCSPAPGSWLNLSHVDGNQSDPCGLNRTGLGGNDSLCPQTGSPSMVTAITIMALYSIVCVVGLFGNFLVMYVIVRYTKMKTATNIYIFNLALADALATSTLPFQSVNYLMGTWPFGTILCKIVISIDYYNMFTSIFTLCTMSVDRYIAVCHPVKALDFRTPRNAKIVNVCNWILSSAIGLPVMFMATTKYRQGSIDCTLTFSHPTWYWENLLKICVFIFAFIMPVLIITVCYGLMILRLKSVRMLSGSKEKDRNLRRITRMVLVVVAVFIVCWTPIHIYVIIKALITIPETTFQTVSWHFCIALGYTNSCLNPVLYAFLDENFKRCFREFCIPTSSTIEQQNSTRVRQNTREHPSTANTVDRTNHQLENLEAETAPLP

SMILES: Cc1cc(O)cc(C)c1C[C@H](N)C(=O)N[C@@H]1CC(=O)NCCCC[C@@H](C(N)=O)NC(=O)[C@H]2CCCN2C(=O)[C@H](Cc2ccccc2)NC1=O
- Activity (Mus musculus [1]): inactive
- Ratio IC50 (Rattus norvegicus): 13.2
- IC50 (Mu-type opioid receptor): 4.4 nM
- Activity (Mus musculus [2]): Active
- Activity (Mus musculus [3]): Active
- Activity (Mus musculus [4]): Dose-dependent effect
- Activity (Mus musculus [5]): Dose-dependent effect
- half-life at 500 µM [6]: 10.4 h
- Drug uptake (Brain): Not Active
- Activity (Mus musculus [7]): Dose-dependent effect
- ED50 (Mus musculus [7]): <0.01 µg
- IC50 [8]: 58.3 nM
- Activity (Mus musculus [9]): Active

SMILES: NC(=O)[C@@H]1CCCCNC(=O)C[C@@H](NC(=O)[C@@H](N)Cc2ccc(O)cc2)C(=O)N[C@@H](Cc2ccccc2)C(=O)N2CCC[C@@H]2C(=O)N1
- Ratio IC50 (Rattus norvegicus): > 65.3
- IC50 (Mu-type opioid receptor): 15.3 nM
- Activity (Mus musculus [4]): Dose-dependent effect
- Activity (Mus musculus [5]): Dose-dependent effect
- half-life at 500 µM [6]: 1.05 h
- Activity (Mus musculus [7]): Dose-dependent effect
- ED50 (Mus musculus [7]): 0.07 µg
- IC50 [8]: > 1000 nM

SMILES: NC(=O)[C@@H]1CCCN1C(=O)[C@H](Cc1ccccc1)NC(=O)[C@@H]1CCCN1C(=O)[C@@H](N)Cc1ccc(O)cc1 [MORPHICEPTIN] (H-YPFP-NH2)
- Ratio IC50 (Rattus norvegicus): > 17.7
- IC50 (Mu-type opioid receptor): 56.6 nM
- Activity (Mus musculus [4]): Dose-dependent effect
- Activity (Mus musculus [10]): Active
- Activity (Mus musculus [5]): Dose-dependent effect
- half-life at 500 µM [6]: 0.278 h
- Activity (Mus musculus [7]): Dose-dependent effect
- ED50 (Mus musculus [7]): 5.11 µg
- IC50 [8]: > 1000 nM
- Activity (Mus musculus [11]): Active

SMILES: Cc1cc(O)cc(C)c1C[C@H](N)C(=O)N[C@@H]1CCCCNC(=O)C[C@@H](C(N)=O)NC(=O)[C@H](Cc2ccccc2)NC(=O)[C@H](Cc2ccccc2)NC1=O (H-[Dmt][dK]FFD-NH2; lactam 2-5)
- Ratio IC50 (Rattus norvegicus): > 1000
- IC50 (Mu-type opioid receptor): 0.26 nM
- Activity (Mus musculus [4]): Dose-dependent effect
- Activity (Mus musculus [5]): Dose-dependent effect
- half-life at 500 µM [6]: > 16.7 h
- Activity (Mus musculus [7]): Dose-dependent effect
- ED50 (Mus musculus [7]): 0.02 µg
- IC50 [8]: 400 nM

SMILES: NC(=O)[C@@H]1CC(=O)NCCCC[C@@H](NC(=O)[C@@H](N)Cc2ccc(O)cc2)C(=O)N[C@@H](Cc2ccccc2)C(=O)N2CCC[C@@H]2C(=O)N1
- Ratio IC50 (Rattus norvegicus): > 11.2
- IC50 (Mu-type opioid receptor): 89.5 nM
- Activity (Mus musculus [4]): Dose-dependent effect
- Activity (Mus musculus [5]): Dose-dependent effect
- half-life at 500 µM [6]: 1.95 h
- Activity (Mus musculus [7]): Dose-dependent effect
- ED50 (Mus musculus [7]): 0.02 µg
- IC50 [8]: > 1000 nM

SMILES: Cc1cc(O)cc(C)c1C[C@H](N)C(=O)N[C@@H]1CCCCNC(=O)C[C@@H](C(N)=O)NC(=O)[C@H]2CCCN2C(=O)[C@H](Cc2ccccc2)NC1=O
- Activity (Mus musculus [1]): inactive
- Ratio IC50 (Rattus norvegicus): 23.5
- IC50 (Mu-type opioid receptor): 5.6 nM
- Activity (Mus musculus [2]): Active
- Activity (Mus musculus [3]): Active
- Activity (Mus musculus [4]): Dose-dependent effect
- Activity (Mus musculus [5]): Dose-dependent effect
- half-life at 500 µM [6]: > 16.7 h
- Drug uptake (Brain): Not Active
- Activity (Mus musculus [7]): Dose-dependent effect
- ED50 (Mus musculus [7]): <0.01 µg
- IC50 [8]: 132 nM
- Activity (Mus musculus [9]): Active

SMILES: CC(C)[C@H](NC(=O)[C@H](CCC(=O)O)NC(=O)[C@H](Cc1ccccc1)NC(=O)[C@H](C)NC(=O)[C@@H](N)Cc1ccc(O)cc1)C(=O)N[C@H](C(=O)NCC(=O)O)C(C)C [DELTORPHINE II]
- IC50 [8]: 0.08 nM

SMILES: NC(=O)[C@@H]1CC(=O)NCCCC[C@@H](NC(=O)[C@@H](N)Cc2ccc(O)cc2)C(=O)N[C@@H](Cc2ccccc2)C(=O)N[C@@H](Cc2ccccc2)C(=O)N1 (H-Y[dK]FFD-NH2; lactam 2-5)
- Ratio IC50 (Rattus norvegicus): 498
- IC50 (Mu-type opioid receptor): 0.56 nM
- Activity (Mus musculus [4]): Dose-dependent effect
- Activity (Mus musculus [5]): Dose-dependent effect
- half-life at 500 µM [6]: 6.05 h
- Activity (Mus musculus [7]): Dose-dependent effect
- ED50 (Mus musculus [7]): 0.05 µg
- IC50 [8]: 279 nM

SMILES: NC(=O)[C@H](Cc1ccccc1)NC(=O)[C@H](Cc1ccccc1)NC(=O)[C@@H]1CCCN1C(=O)[C@@H](N)Cc1ccc(O)cc1 [ENDOMORPHIN 2]
- Activity (Mus musculus [12]): Active
- Activity (Mus musculus [4]): Dose-dependent effect
- Activity (Mus musculus [5]): Dose-dependent effect
- Activity (Mus musculus [13]): Active
- half-life at 500 µM [6]: 0.238 h
- Activity (Mus musculus [7]): Dose-dependent effect
- ED50 (Mus musculus [7]): 5.48 µg
